Laboratory results from ChEMBL document CHEMBL3102784, “Salicylanilide diethyl phosphates: synthesis, antimicrobial activity and cytotoxicity” (Bioorg Med Chem, 2014).
In brackets after ≈: the same amount, converted by molar mass. Activity calls are given as the source filed them. No cut-off for these calls is given here.

What was measured:
[1] = test system: Enterococcus sp.; experiment: Antibacterial activity against Enterococcus sp. J 14365/08 at 500 micromol/L after 24 to 48 hrs by broth microdilution method; type: functional, organism-based
Procedure, shortened: (§1)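 Broth microdilution in Mueller–Hinton broth, compounds dissolved in DMSO, tested over a dilution series from 500 downward. MIC taken as ≥95% growth reduction (IC95) versus drug-free control. Benzylpenicillin comparator. Readings at 24 and 48 h.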

[2] = test system: Lichtheimia corymbifera; experiment: Antifungal activity against Absidia corymbifera 272 after 24 hrs by broth microdilution method; type: functional; details: Lichtheimia corymbifera, 272, 24 h
Procedure, shortened: (§2)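 Broth microdilution in RPMI 1640 with glutamine, fluconazole as reference. For yeasts, MIC is ≥80% growth reduction (IC80) versus control. For filamentous fungi, the value is expressed as IC50. Readings at 24 and 48 h.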

[3] = test system: Aspergillus fumigatus; experiment: Antifungal activity against Aspergillus fumigatus 231 after 24 hrs by broth microdilution method; type: functional; details: Aspergillus fumigatus, 231, 24 h; procedure, shortened: as §2
[4] = test system: Mycobacterium kansasii; experiment: Antimycobacterial activity against Mycobacterium kansasii 6509/96 after 14 days; type: functional; details: 6509/96, 336 h
Procedure, shortened: (§3)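 Micromethod MIC in Šula's semisynthetic medium at 37 °C. Compounds added in DMSO at 1000 down to 0.032 µmol/L. Isoniazid standard in sterile water at 0.5–250 µmol/L. Inocula: H37Rv 10^3, M. avium 10^5, M. kansasii 10^4. Read at 14 and 21 d, plus 7 d for M. kansasii.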

[5] = test system: Nakaseomyces glabratus; experiment: Antifungal activity against Candida glabrata 20/I at 500 micromol/L after 24 to 48 hrs by broth microdilution method; type: functional, organism-based; procedure, shortened: as §2
[6] = test system: Staphylococcus epidermidis; experiment: Antibacterial activity against Staphylococcus epidermidis H 6966/08 after 24 hrs by broth microdilution method; type: functional; details: H 6966/08, 24 h; procedure, shortened: as §1
[7] = test system: Aspergillus fumigatus; experiment: Antifungal activity against Aspergillus fumigatus 231 after 48 hrs by broth microdilution method; type: functional; details: Aspergillus fumigatus, 231, 48 h; procedure, shortened: as §2
[8] = test system: Mycobacterium avium; experiment: Antimycobacterial activity against isoniazid, rifampicin, ethambutol and ofloxacin-resistant Mycobacterium avium My 330/88 after 14 days; type: functional; details: My 330/88, 336 h; procedure, shortened: as §3
[9] = test system: Trichophyton mentagrophytes; experiment: Antifungal activity against Trichophyton mentagrophytes 445 after 120 hrs by broth microdilution method; type: functional; details: Trichophyton mentagrophytes, 445, 120 h
Procedure, shortened: (§4)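 Filamentous dermatophyte tested by broth microdilution in RPMI 1640 with glutamine, fluconazole as reference. Value expressed as IC50 relative to growth control. Read at 72 and 120 h.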

[10] = test system: Staphylococcus epidermidis; experiment: Antibacterial activity against Staphylococcus epidermidis H 6966/08 after 48 hrs by broth microdilution method; type: functional; details: H 6966/08, 48 h; procedure, shortened: as §1
[11] = test system: Klebsiella pneumoniae; experiment: Antibacterial activity against ESBL-positive Klebsiella pneumoniae J 14368/08 at 500 micromol/L after 24 to 48 hrs by broth microdilution method; type: functional, organism-based; procedure, shortened: as §1
[12] = test system: Mycobacterium kansasii; experiment: Antimycobacterial activity against Mycobacterium kansasii My 235/80 after 7 days; type: functional; details: My 235/80, 168 h; procedure, shortened: as §3
[13] = test system: Pichia kudriavzevii; experiment: Antifungal activity against Candida krusei E28 after 48 hrs by broth microdilution method; type: functional; details: E28, 48 h; procedure, shortened: as §2
[14] = test system: Candida albicans; experiment: Antifungal activity against Candida albicans ATCC 44859 after 24 hrs by broth microdilution method; type: functional; details: ATCC 44859, 24 h; procedure, shortened: as §2
[15] = test system: Staphylococcus aureus; experiment: Antibacterial activity against methicillin-resistant Staphylococcus aureus H 5996/08 after 24 hrs by broth microdilution method; type: functional; details: H 5996/08, 24 h; procedure, shortened: as §1
[16] = test system: Mycobacterium tuberculosis; experiment: Antimycobacterial activity against Mycobacterium tuberculosis H37Rv My 331/88 after 14 days; type: functional; details: H37Rv My 331/88, 336 h; procedure, shortened: as §3
[17] = test system: Staphylococcus aureus; experiment: Antibacterial activity against Staphylococcus aureus CCM 4516/08 after 24 hrs by broth microdilution method; type: functional; details: CCM 4516/08, 24 h; procedure, shortened: as §1
[18] = test system: Trichophyton mentagrophytes; experiment: Antifungal activity against Trichophyton mentagrophytes 445 after 72 hrs by broth microdilution method; type: functional; details: Trichophyton mentagrophytes, 445, 72 h; procedure, shortened: as §4
[19] = test system: Mycobacterium kansasii; experiment: Antimycobacterial activity against Mycobacterium kansasii My 235/80 after 14 days; type: functional; details: My 235/80, 336 h; procedure, shortened: as §3
[20] = test system: Candida albicans; experiment: Antifungal activity against Candida albicans ATCC 44859 after 48 hrs by broth microdilution method; type: functional; details: ATCC 44859, 48 h; procedure, shortened: as §2
[21] = test system: Pichia kudriavzevii; experiment: Antifungal activity against Candida krusei E28 after 24 hrs by broth microdilution method; type: functional; details: E28, 24 h; procedure, shortened: as §2
[22] = test system: Mycobacterium tuberculosis; experiment: Antimycobacterial activity against Mycobacterium tuberculosis H37Rv My 331/88 after 21 days; type: functional; details: H37Rv My 331/88, 504 h; procedure, shortened: as §3
[23] = test system: Mycobacterium kansasii; experiment: Antimycobacterial activity against Mycobacterium kansasii My 235/80 after 21 days; type: functional; details: My 235/80, 504 h; procedure, shortened: as §3
[24] = test system: Escherichia coli; experiment: Antibacterial activity against Escherichia coli CCM 4517 at 500 micromol/L after 24 to 48 hrs by broth microdilution method; type: functional, organism-based; procedure, shortened: as §1
[25] = test system: Trichosporon asahii; experiment: Antifungal activity against Trichosporon asahii 1188 after 48 hrs by broth microdilution method; type: functional; details: Trichosporon asahii, 1188, 48 h; procedure, shortened: as §2
[26] = test system: HepG2; experiment: Cytotoxicity against human HepG2 cells after 24 hrs by CellTiter assay; type: cell-based; details: HepG2, 24 h
Procedure, shortened: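 HepG2 cells (passage 27–33) in MEM with 10% FBS, L-glutamine and NEAA, seeded at 1×10^4 per well. Treated next day with compounds at 0.1–100 µM (or 0.1–25 µmol/L), triplicates, <1% DMSO, for 24 h at 37 °C, 5% CO2. MTS reagent added for 2 h, absorbance read at 490 nm. IC50 taken against untreated (100%) and 10% DMSO (0%) controls.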

[27] = test system: Mycobacterium kansasii; experiment: Antimycobacterial activity against Mycobacterium kansasii 6509/96 after 7 days; type: functional; details: 6509/96, 168 h; procedure, shortened: as §3
[28] = test system: Mycobacterium kansasii; experiment: Antimycobacterial activity against Mycobacterium kansasii 6509/96 after 21 days; type: functional; details: 6509/96, 504 h; procedure, shortened: as §3
[29] = test system: Klebsiella pneumoniae; experiment: Antibacterial activity against Klebsiella pneumoniae D 11750/08 at 500 micromol/L after 24 to 48 hrs by broth microdilution method; type: functional, organism-based; procedure, shortened: as §1
[30] = test system: Staphylococcus aureus; experiment: Antibacterial activity against methicillin-resistant Staphylococcus aureus H 5996/08 after 48 hrs by broth microdilution method; type: functional; details: H 5996/08, 48 h; procedure, shortened: as §1
[31] = test system: Staphylococcus aureus; experiment: Antibacterial activity against Staphylococcus aureus CCM 4516/08 after 48 hrs by broth microdilution method; type: functional; details: CCM 4516/08, 48 h; procedure, shortened: as §1
[32] = test system: Trichosporon asahii; experiment: Antifungal activity against Trichosporon asahii 1188 after 24 hrs by broth microdilution method; type: functional; details: Trichosporon asahii, 1188, 24 h; procedure, shortened: as §2
[33] = test system: Candida tropicalis; experiment: Antifungal activity against Candida tropicalis 156 at 500 micromol/L after 24 to 48 hrs by broth microdilution method; type: functional, organism-based; procedure, shortened: as §2
[34] = test system: Mycobacterium avium; experiment: Antimycobacterial activity against isoniazid, rifampicin, ethambutol and ofloxacin-resistant Mycobacterium avium My 330/88 after 21 days; type: functional; details: My 330/88, 504 h; procedure, shortened: as §3
[35] = test system: Lichtheimia corymbifera; experiment: Antifungal activity against Absidia corymbifera 272 after 48 hrs by broth microdilution method; type: functional; details: Lichtheimia corymbifera, 272, 48 h; procedure, shortened: as §2
[36] = test system: Pseudomonas aeruginosa; experiment: Antibacterial activity against Pseudomonas aeruginosa CCM 1961 at 500 micromol/L after 24 to 48 hrs by broth microdilution method; type: functional, organism-based; procedure, shortened: as §1

Structure (SMILES)	Activity [1]	MIC50 [2] [µM]	MIC50 [3] [µM]	MIC [4] [µM]	Activity [5]	MIC95 [6] [µM]	MIC50 [7] [µM]	MIC [8] [µM]	MIC50 [9] [µM]	MIC95 [10] [µM]	Activity [11]	MIC [12] [µM]	MIC80 [13] [µM]	MIC80 [14] [µM]	MIC95 [15] [µM]	MIC [16] [µM]	MIC95 [17] [µM]	MIC50 [18] [µM]	MIC [19] [µM]	MIC80 [20] [µM]	also measured
CCOP(=O)(OCC)Oc1ccc(Cl)cc1C(=O)Nc1ccc(Br)cc1	inactive	> 500	> 500	8 (≈ 3.7 µg/mL)	inactive	125 (≈ 57.8 µg/mL)	> 500	8 (≈ 3.7 µg/mL)	250 (≈ 116 µg/mL)	125 (≈ 57.8 µg/mL)	inactive	4 (≈ 1.85 µg/mL)	> 500	> 500	> 500	2 (≈ 0.925 µg/mL)	125 (≈ 57.8 µg/mL)	250 (≈ 116 µg/mL)	8 (≈ 3.7 µg/mL)	> 500	MIC80 [21]: > 500 µM; MIC [22]: 2 µM (≈ 0.925 µg/mL); MIC [23]: 8 µM (≈ 3.7 µg/mL); Activity [24]: inactive; MIC80 [25]: > 500 µM; IC50 [26]: 1.56 µM; MIC [27]: 4 µM (≈ 1.85 µg/mL); MIC [28]: 8 µM (≈ 3.7 µg/mL); Activity [29]: inactive; MIC95 [30]: > 500 µM; MIC95 [31]: 125 µM (≈ 57.8 µg/mL); MIC80 [32]: > 500 µM; Activity [33]: inactive; MIC [34]: 8 µM (≈ 3.7 µg/mL); MIC50 [35]: > 500 µM; Activity [36]: inactive
CCOP(=O)(OCC)Oc1ccc(Cl)cc1C(=O)Nc1ccc(Cl)cc1	inactive	> 500	> 500	8 (≈ 3.35 µg/mL)	inactive	125 (≈ 52.3 µg/mL)	> 500	8 (≈ 3.35 µg/mL)	500 (≈ 209 µg/mL)	250 (≈ 105 µg/mL)	inactive	8 (≈ 3.35 µg/mL)	> 500	> 500	125 (≈ 52.3 µg/mL)	4 (≈ 1.67 µg/mL)	62.5 (≈ 26.1 µg/mL)	500 (≈ 209 µg/mL)	8 (≈ 3.35 µg/mL)	> 500	MIC80 [21]: > 500 µM; MIC [22]: 4 µM (≈ 1.67 µg/mL); MIC [23]: 8 µM (≈ 3.35 µg/mL); Activity [24]: inactive; MIC80 [25]: > 500 µM; IC50 [26]: 13 µM; MIC [27]: 8 µM (≈ 3.35 µg/mL); MIC [28]: 8 µM (≈ 3.35 µg/mL); Activity [29]: inactive; MIC95 [30]: 250 µM (≈ 105 µg/mL); MIC95 [31]: 125 µM (≈ 52.3 µg/mL); MIC80 [32]: > 500 µM; Activity [33]: inactive; MIC [34]: 8 µM (≈ 3.35 µg/mL); MIC50 [35]: > 500 µM; Activity [36]: inactive
CCOP(=O)(OCC)Oc1cc(Cl)ccc1C(=O)Nc1cccc(Br)c1	inactive	> 500	> 500	8 (≈ 3.7 µg/mL)	inactive	125 (≈ 57.8 µg/mL)	> 500	16 (≈ 7.4 µg/mL)	> 500	250 (≈ 116 µg/mL)	inactive	4 (≈ 1.85 µg/mL)	> 500	> 500	250 (≈ 116 µg/mL)	4 (≈ 1.85 µg/mL)	125 (≈ 57.8 µg/mL)	> 500	8 (≈ 3.7 µg/mL)	> 500	MIC80 [21]: > 500 µM; MIC [22]: 4 µM (≈ 1.85 µg/mL); MIC [23]: 8 µM (≈ 3.7 µg/mL); Activity [24]: inactive; MIC80 [25]: > 500 µM; IC50 [26]: 8.07 µM; MIC [27]: 8 µM (≈ 3.7 µg/mL); MIC [28]: 8 µM (≈ 3.7 µg/mL); Activity [29]: inactive; MIC95 [30]: 500 µM (≈ 231 µg/mL); MIC95 [31]: 500 µM (≈ 231 µg/mL); MIC80 [32]: > 500 µM; Activity [33]: inactive; MIC [34]: 16 µM (≈ 7.4 µg/mL); MIC50 [35]: > 500 µM; Activity [36]: inactive
